Experimental data from ChEMBL document CHEMBL4428072, “Pharmacophore Model To Discover OX1 and OX2 Orexin Receptor Ligands” (J Med Chem, 2016).
Activity calls are given as the source filed them. The rule behind the calls is not given here.

Legend:
[1] = biological target: T1, Orexin/Hypocretin receptor type 1 (Homo sapiens) (UniProt O43613); assay: Displacement of [125I]-orexin A from human OX1 receptor expressed in […] at 10 uM after 90 mins by scintillation counting
T1 sequence (whole entry): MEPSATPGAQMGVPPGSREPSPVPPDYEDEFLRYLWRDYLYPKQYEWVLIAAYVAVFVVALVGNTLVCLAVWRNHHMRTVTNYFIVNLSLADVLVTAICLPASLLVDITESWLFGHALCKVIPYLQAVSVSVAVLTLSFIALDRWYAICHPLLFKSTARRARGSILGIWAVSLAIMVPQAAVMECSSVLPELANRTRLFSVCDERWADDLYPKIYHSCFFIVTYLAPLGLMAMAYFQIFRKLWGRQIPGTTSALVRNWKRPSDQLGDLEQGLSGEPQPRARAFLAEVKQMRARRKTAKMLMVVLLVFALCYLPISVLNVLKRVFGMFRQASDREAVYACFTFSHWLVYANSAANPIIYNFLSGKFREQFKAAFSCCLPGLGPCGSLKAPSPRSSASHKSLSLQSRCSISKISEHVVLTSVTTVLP

[2] = biological target: T2, Orexin/Hypocretin receptor type 1 (Homo sapiens, UniProt O43613); assay: Antagonist activity at human OX1 receptor expressed in […] assessed as inhibition of orexin A-induced Ca2+ elevation after 30 mins in presence of orexin A by FLIPR calcium 4 assay; assay type: functional, cell-based
T2 sequence (O43613 whole entry): T1 sequence (whole entry)
In short: (§1)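 Functional inhibition in CHO-hOX1 or CHO-hOX2 cells. Antagonist (10 nM–100 μM, 10-fold series) preincubated 10 min at 37 °C, then 0.3 nM orexin-A added. Ca2+ measured with Calcium 4 dye at 485/525 nm. Ki derived from inhibition of the orexin-A response. Three independent experiments in quadruplicate; mean ± SEM.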

[3] = biological target: T1, Orexin/Hypocretin receptor type 1 (Homo sapiens); assay: Agonist activity at human OX1 receptor expressed in CHO cells assessed as induction of Ca2+ elevation at 5 uM after 30 mins by FLIPR calcium 4 assay relative to orexin-A; assay type: functional, cell-based
In short: (§2)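 Screening in CHO-hOX1 or CHO-hOX2 cells loaded with Calcium 4 dye in HBM (137 mM NaCl, 20 mM Hepes, 1 mM CaCl2, pH 7.4) + probenecid. Fluorescence at 485/525 nm, 37 °C. 30 s baseline, compound added to 5 μM final and read for 120 s; the delayed response was read 30 min after addition for 30 s. Tested once in triplicate; % of full orexin-A activation.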

[4] = biological target: T1, Orexin/Hypocretin receptor type 1 (Homo sapiens); assay: Antagonist activity at human OX1 receptor expressed in CHO cells assessed as inhibition of orexin A-induced Ca2+ elevation at 5 uM after 30 mins by FLIPR calcium 4 assay; assay type: functional, cell-based
In short: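 Screening second round: after the 5 μM compound agonist read in CHO-hOX1 cells, 0.3 nM orexin-A was added at 30 s to all wells and the inhibition of the Ca2+ response was read by Calcium 4 fluorescence at 37 °C. Vehicle controls were included in each column. Tested once in triplicate.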

[5] = biological target: T3, Orexin receptor type 2 (Homo sapiens) (UniProt O43614); assay: Agonist activity at human OX2 receptor expressed in CHO cells assessed as induction of Ca2+ elevation at 10 uM after 30 mins in presence of TCS-1102 by FLIPR calcium 4 assay relative to orexin-A; assay type: functional, cell-based
T3 sequence (whole entry): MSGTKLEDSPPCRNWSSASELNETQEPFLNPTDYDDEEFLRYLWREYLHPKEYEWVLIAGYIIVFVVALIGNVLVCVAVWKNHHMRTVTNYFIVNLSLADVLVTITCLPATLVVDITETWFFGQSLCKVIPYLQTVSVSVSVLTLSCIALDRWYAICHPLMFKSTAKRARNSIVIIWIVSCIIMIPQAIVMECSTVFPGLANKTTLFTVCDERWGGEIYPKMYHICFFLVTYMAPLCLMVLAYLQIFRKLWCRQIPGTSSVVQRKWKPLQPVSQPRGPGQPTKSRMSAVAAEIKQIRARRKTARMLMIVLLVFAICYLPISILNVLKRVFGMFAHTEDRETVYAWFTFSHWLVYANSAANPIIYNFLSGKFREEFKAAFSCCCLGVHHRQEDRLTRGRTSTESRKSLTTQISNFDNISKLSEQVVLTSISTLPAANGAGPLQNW
In short: (§3)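 Agonist Ca2+ read in CHO-hOX1 or CHO-hOX2 cells loaded with Calcium 4 dye at 37 °C. Compound at 10 μM was added with or without 10 μM orexin antagonist to define the receptor-specific response. Expressed as % of full orexin-A response, taken from orexin-A concentration–response curves run in each experiment.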

[6] = biological target: T1, Orexin/Hypocretin receptor type 1 (Homo sapiens); assay: Agonist activity at human OX1 receptor expressed in […] assessed as induction of Ca2+ elevation at 10 uM after 30 mins by FLIPR back ground response; assay type: functional, cell-based
In short: (§4)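 CHO-hOX1 or CHO-hOX2 cells plated overnight at 1.5 × 10^4 cells/well, loaded with Calcium 4 dye in HBM + probenecid for 60 min at 37 °C. Fluorescence read at 485/525 nm, 37 °C. 30 s baseline, then compound at 10 μM (tested twice in validation; thrice at 1 and 10 μM in quadruplicate in characterization). Response expressed as % of orexin-A maximal response; background response measured within each experiment.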

[7] = biological target: T3, Orexin receptor type 2 (Homo sapiens); assay: Agonist activity at human OX2 receptor expressed in […] assessed as induction of Ca2+ elevation at 10 uM after 30 mins by FLIPR back ground response; assay type: functional, cell-based; in short: as §4
CHO = assay: Induction Ca2+ levels in CHO cells at 1 uM by FLIPR calcium 4 assay; assay type: functional, cell-based; conditions: Cricetulus griseus
In short: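 Control CHO cells lacking orexin receptors, loaded with Calcium 4 dye in HBM + probenecid for 60 min at 37 °C. Compound added (1 and 10 μM) and the Ca2+ fluorescence response read at 485/525 nm at 37 °C.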

[8] = biological target: T1, Orexin/Hypocretin receptor type 1 (Homo sapiens); assay: Agonist activity at human OX1 receptor expressed in CHO cells assessed as induction of Ca2+ elevation at 5 uM after 2 mins by FLIPR calcium 4 assay relative to orexin-A; assay type: functional, cell-based; in short: as §2
[9] = biological target: T1, Orexin/Hypocretin receptor type 1 (Homo sapiens); assay: Agonist activity at human OX1 receptor expressed in […] assessed as induction of Ca2+ elevation at 10 uM after 30 mins by FLIPR calcium 4 assay relative to orexin-A; assay type: functional, cell-based; in short: as §4
[10] = biological target: T3, Orexin receptor type 2 (Homo sapiens); conditions: CHO, at 10 µM
[11] = biological target: T3, Orexin receptor type 2 (Homo sapiens); assay: Agonist activity at human OX2 receptor expressed in CHO cells assessed as induction of Ca2+ elevation at 5 uM after 2 mins by FLIPR calcium 4 assay relative to orexin-A; assay type: functional, cell-based; in short: as §2
[12] = biological target: T1, Orexin/Hypocretin receptor type 1 (Homo sapiens); assay: Ratio of Ki for human OX1 receptor expressed in […] assessed as inhibition of orexin A-induced Ca2+ elevation to Ki for human OX1 receptor expressed in CHO cells by [125I]-orexin A displacement assay
[13] = biological target: T3, Orexin receptor type 2 (Homo sapiens); conditions: CHO, at 5 µM
Orexin receptor type 2 [14] = biological target: T4, Orexin receptor type 2 (Homo sapiens, UniProt O43614); assay: Displacement of [125I]-orexin A from human OX2 receptor expressed in […] after 90 mins by scintillation counting
T4 sequence (O43614 whole entry): T3 sequence (whole entry)
In short: (§5)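 Intact CHO-hOX1 or CHO-hOX2 cells in HBM + 0.1% stripped BSA + 30 μM dyngo 4a, preincubated 10 min (10 μM antagonist used to define nonspecific binding). 0.05 nM [125I]-orexin-A added with compound (10 nM–100 μM, 10-fold series). Incubated 90 min at room temperature, wells dried, scintillation counted. At least three experiments; IC50/Ki by nonlinear fitting.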

Orexin receptor type 2 [15] = biological target: T4, Orexin receptor type 2; assay: Antagonist activity at human OX2 receptor expressed in […] assessed as inhibition of orexin A-induced Ca2+ elevation […] in presence of orexin A by FLIPR calcium 4 assay; assay type: functional, cell-based; in short: as §1
Homo sapiens [16] = species on record: Homo sapiens; assay: Ratio of Ki for human OX1 receptor expressed in […] to Ki for human OX2 receptor expressed in […] by [125I]-orexin A displacement assay; assay type: cell membranes; in short: as §5
[17] = biological target: T3, Orexin receptor type 2 (Homo sapiens); assay: Agonist activity at human OX2 receptor expressed in […] assessed as induction of Ca2+ elevation at 10 uM after 30 mins by FLIPR calcium 4 assay relative to orexin-A; assay type: functional, cell-based; in short: as §4
Homo sapiens [18] = species on record: Homo sapiens; assay: Ratio of Ki for human OX1 receptor expressed in CHO cells to Ki for human OX2 receptor expressed in CHO cells by Ca2+ elevation based assay; assay type: cell-based; in short: as §1
[19] = biological target: T1, Orexin/Hypocretin receptor type 1 (Homo sapiens); assay: Agonist activity at human OX1 receptor expressed in CHO cells assessed as induction of Ca2+ elevation at 10 uM after 30 mins in presence of TCS-1102 by FLIPR calcium 4 assay relative to orexin-A; assay type: functional, cell-based; in short: as §3

inhibition [1] [%]	Ki [2] [nM]	Activity [3]	inhibition [4] [%]	fold change (FC) [6]	fold change (FC) [7]	Activity [8]	Activity [9] [%]	inhibition [10] [%]	Activity [11]	Ratio Ki [12]	inhibition [13] [%]	IC50 (Orexin receptor type 2 [14]) [nM]	Ki (Orexin receptor type 2 [14]) [nM]	Ki (Orexin receptor type 2 [15]) [nM]	SMILES	Activity (CHO)	other results
> 50	16200	Active	> 20	–	–	–	–	–	–	–	–	–	–	–	Cc1cccc2c1[nH]c1nc(N/N=C\c3c4ccccc4cc4ccccc34)nnc12	–	–
20 to 40	–	Active	–	1.9	1.4 to 2.2	Active	2.7	20 to 40	Active	–	–	–	–	–	COc1ccc(Nc2nc(NCc3ccco3)nc(N/N=C\c3cc(Br)c(O)c(Br)c3)n2)cc1	inactive	Activity [5]: 3.5%
> 50	7000	Active	> 20	–	–	–	–	> 50	–	2 to 9	> 20	700	1100	1000	CCOC(=O)c1c(NC(=O)C(C)Sc2nnc(CNC(=O)c3cc(OC)cc(OC)c3)n2-c2ccccc2OC)sc2c1CCC2 (centres undefined)	–	–
> 50	13100	Active	> 20	–	–	–	–	> 50	–	2 to 9	> 20	500	800	900	COc1ccc(CCNC(=O)Cn2c(-c3nonc3N)nc3ccccc32)cc1OC	–	–
> 70	–	Active	–	3.4	1.4 to 2.2	Active	7.3	> 70	Active	–	–	1700	2500	–	COC(=O)CN(C(C)=O)C(c1ccccc1)c1cc(Br)ccc1NC(=O)c1ccccc1Cl (centres undefined)	inactive	Ratio Ki (Homo sapiens [16]): 10; Activity [17]: 1 to 3.7%
> 50	6000	Active	> 20	–	–	–	–	> 50	–	2 to 9	> 20	130	200	300	O=C(CSc1nnc(-c2cccs2)n1Cc1ccco1)Nc1ccc2c(c1)OCCO2	–	Ratio Ki (Homo sapiens [18]): 20
> 50	46700	Active	> 20	–	–	–	–	> 50	–	2 to 9	> 20	70	100	100	COc1ccc(N(CC(=O)NC(C)c2ccccc2)S(=O)(=O)c2ccc(OC)c(OC)c2)cc1 (centres undefined)	–	Ratio Ki (Homo sapiens [18]): 50
20 to 40	–	Active	–	2.8	1.4 to 2.2	Active	5.4	20 to 40	Active	–	–	11800	17800	–	CC(/C=C/c1ccccc1)=N/Nc1nc(Nc2ccccc2)nc(-n2nc(C)cc2C)n1	inactive	Activity [19]: 2.1%; Activity [17]: 1 to 3.7%
> 70	–	Active	–	3.3	1.4 to 2.2	Active	6.3	> 70	Active	–	–	900	1400	–	COc1ccccc1OCCNC[C@@H](O)COc1cccc2[nH]c3ccccc3c12 [(R)-Carvedilol]	inactive	Activity [17]: 1 to 3.7%
> 50	21600	Active	> 20	–	–	–	–	> 50	–	2 to 9	> 20	700	1000	1200	C=CCN1C(=O)C2(Nc3ccccc3C(=O)N2c2ccccc2OC)c2ccccc21 (centres undefined)	–	–

SMILES	inhibition [1] [%]	Ki [2] [nM]	Activity [3]	inhibition [4] [%]	fold change (FC) [6]	fold change (FC) [7]	Activity [8]	Activity [9] [%]	inhibition [10] [%]	Activity [11]	Ratio Ki [12]	inhibition [13] [%]	IC50 (Orexin receptor type 2 [14]) [nM]	Ki (Orexin receptor type 2 [14]) [nM]	Ki (Orexin receptor type 2 [15]) [nM]	Activity (CHO)	other results
Cc1ccc(C(O)(C(=O)NNc2cc(Cl)ccc2Cl)c2ccc(C)cc2)cc1	> 50	10300	Active	> 20	–	–	–	–	> 50	–	2 to 9	> 20	800	1300	1700	–	–
